Screening data from PubChem.
T cruzi inh: blocks replication of Trypanosoma cruzi; T. cruzi beta-gal in NIH3T3, luminescence, 90 h; inhibition, % (test concentration not listed); actives 1.4% (n = 300,000); AID 1885;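 active = mean inhibition across valid replicates above about 55%, limit read from the data; inconclusive = mean below that limit but half or more replicates reach it; inactive = mean below it, under half of replicates reach it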;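 also: signal also drops with host cell toxicity which is not excluded here; 0% = plate median of DMSO wells and 100% = zero luminescence signal; higher percent means less beta-gal luminescence so fewer parasites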
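assay system = mouse NIH/3T3 fibroblasts infected with β-gal-expressing T. cruzi Tulahuen C4 | input = 5,000 NIH/3T3 host cells per well | buffer or medium = DMEM plus 2% FBS | timing = 3 h host attachment, then at least 90 h co-culture | measured by = GalScreen luminescence, 60 min | evaluation = luminescence reflecting intracellular parasite burden, expressed as percent inhibition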
NALP1 yeast inh: blocks the NALP1 inflammasome reconstituted in yeast | S. cerevisiae NALP1/ASC/caspase-1 growth, X-gal OD620, 72 h | inhibition, % at 10 µM | actives 0.61% (n = 280,000) | AID 2071; in the data active = inhibition mostly above about 24%, no sharp cut-off; inactive = mostly below about 32%
PolyA inhibitor: yeast polyadenylation inhibition. S. cerevisiae SKY197-pL101 polyadenylation reporter, beta-gal luminescence; efflux-impaired pdr1/pdr3 knockout yeast; score 100 = 6 SD above DMSO. activity score, % at 12 µM. actives 0.02% (n = 300,000). AID 1875;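 active = lowest replicate activity score at least 50, where 100 means six control SD above control mean; inconclusive = lowest score under 50 but half or more replicates reach 50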;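 also: yeast exposed to compound for 9 h at 30 °C; higher score means more reporter readthrough which indicates perturbed polyadenylation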
Calb FLC: C. albicans growth modulation with fluconazole; C. albicans CaCi-2 + fluconazole, Alamar Blue growth, 48 h; actives 0.57% (n = 300,000); growth inhibition, % (test concentration not listed);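 active = growth inhibition above about 58% in most replicates, limit read from the data, passing the limit was not always enough; inconclusive = exactly half the replicates above a set limit; inactive = most replicates below a set limit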;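 also: all wells also contain fluconazole at 8 µg/ml as a sub-toxic cotreatment; 0% = median of DMSO wells and 100% = median of geldanamycin control wells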
NALP3 yeast inh: inhibitors of NALP3 inflammasome in yeast. actives 0.39% (n = 330,000). Yeast reconstituted NLRP3/ASC/caspase-1, beta-gal luminescence, 24 h. inhibition, % at 10 µM;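 active = inhibition of 50% or more; inactive = inhibition below 50%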;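 also: plate controls were induced DMSO wells for no effect and uninduced yeast grown without galactose for full effect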
Lmaj promast: inhibitors of Leishmania major promastigote growth; inhibition, % at 10 µM; AID 1063; Leishmania major promastigotes, resazurin fluorescence viability; actives 9% (n = 200,000); in the data active = inhibition above about 50%;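 also: promastigotes grown with compound for 44 hours at 28 °C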
An asterisk follows results filed as active; ? = inconclusive; . = no result given. Shown is part of a subset that was picked to be rich in hits.

SMILES | T cruzi inh | NALP1 yeast inh | PolyA inhibitor | Calb FLC | NALP3 yeast inh | Lmaj promast
CNC(=O)c1oc(-c2ccccc2)nc1C | -15.1 | 5.0 | 11.7 | 9.9 | 18.7 | -2.9
O=C(O)CN(c1ccccn1)S(=O)(=O)c1ccccc1 | -22.0 | 43.2* | -3.7 | -17.4 | 3.7 | -5.6
O=C(NCc1ccco1)c1ccc(Cn2c(=O)c3sccc3n(Cc3cccc(F)c3)c2=O)cc1 | -35.5 | 28.0 | 7.4 | 2.0 | 9.5 | 4.4
COc1cc(CN2CCC(C(=O)N3CCN(c4ccccc4F)CC3)CC2)cc(OC)c1O | 1.5 | -10.8 | -1.1 | 2.7 | 3.5 | 8.5
COc1ccc(C)cc1N(C(=O)c1ccco1)C(C(=O)NC1CCCC1)c1ccc(N2CCOCC2)cc1 (stereo unspecified) | 12.1 | 3.4 | 12.4 | -2.6 | 9.2 | .
Cc1ccc(NC(=O)CC(=O)c2ccccc2)cc1C | -2.5 | 20.0 | 16.1 | -23.7 | 29.8 | .
COc1ccc(CC(=O)NCc2nc(-c3ccccc3)no2)cc1 | 17.1 | 18.9 | -15.7 | -12.4 | 14.2 | -6.7
CNC(=S)NC1CC2CCCC(C1)N2Cc1ccc(C)cc1 (stereo unspecified) | -16.4 | -3.4 | 2.4 | -23.1 | 9.7 | 90.6*
Cc1nn(-c2ccccc2)c2c1C1(C(=O)N(C)c3ccccc31)C(C#N)=C(N)O2 (stereo unspecified) | -0.9 | -14.4 | -15.4 | -27.6 | -7.0 | -2.9
CCOC(=O)C1(CCOc2ccccc2)CCN(Cc2cccc(OC)c2OC)CC1 | 24.0 | 16.9 | -11.4 | 21.6 | 19.7 | .
CCCC(C(=O)NC(C)(C)C)N(C(=O)c1snc(C(N)=O)c1N)c1ccc2c(c1)OCCO2 (stereo unspecified) | 24.2 | 12.0 | -8.0 | 2.5 | 22.2 | 52.3*
COc1ccc2nc(NC(=O)c3cccnc3SC)sc2c1 | 11.8 | 35.3 | 2.2 | 52.3 | 30.1 | 80.7*
COc1ccc(C(=O)Nc2nc3ccccc3[nH]2)cc1S(=O)(=O)N1CCCC1 | 11.7 | -6.2 | 0.2 | 1.5 | 14.8 | 59.4*
C=CCn1c(=O)c(CCC(=O)Nc2ccc(N3CCOCC3)cc2)nc2cc(C(F)(F)F)ccc21 | 9.6 | 31.6 | -7.4 | 4.0 | 29.7 | .
C[C@]12CCC3C(CC=C4C[C@@H](O)CC[C@@]43C)C1CCC2[C@]1(C)CCC(=O)O1 (stereo partly specified) | -27.0 | 12.8 | 21.0 | -3.3 | 4.2 | 33.3
CC(C)N(C(=S)Nc1cc(S(=O)(=O)N2CCOCC2)ccc1Cl)c1ccccc1 | -11.8 | 59.3* | -8.5 | ? | 21.1 | 27.8
CC(/C=N/Nc1nnc(C)c(=O)[nH]1)=C\c1ccccc1 | -13.2 | -20.2 | 8.2 | 22.6 | 6.1 | 5.0
O=C(NC1CCCCC1)C(c1cccs1)N(C(=O)Cc1c[nH]c2ccccc12)c1ccc(F)cc1 (stereo unspecified) | 57.0* | 17.1 | -7.7 | 41.9 | 10.1 | 74.7*
CC(C)(C)c1ccc(Cn2cnc(-c3ccc([N+](=O)[O-])cc3)c2)cc1 | 31.1 | 25.5 | 1.3 | 0.7 | 11.5 | 89.4*
CCN(CC)S(=O)(=O)c1cccc(-n2c(O)c(C=Nc3ccccc3C(=O)O)c3ccccc3c2=O)c1 | 72.2* | 0.8 | 4.9 | -2.9 | 16.7 | .
Cc1ccc(Oc2nc(CN3CCOCC3)nc3sc4c(c23)CCC(C)C4)cc1C (stereo unspecified) | 22.8 | 13.6 | 4.0 | -3.0 | 11.5 | 96.9*
COc1cccc(-c2ccc(SCC(=O)NC3CCCC3)nn2)c1 | -12.4 | -4.7 | 9.0 | -10.4 | -17.8 | .
CC(NC(=O)CCN1C(=O)c2ccccc2C1=O)c1ccccc1 (stereo unspecified) | -12.3 | 7.9 | -14.0 | -4.6 | 11.6 | .
Cc1ccc(C)c(OCCCNC2CCCC2)c1C | 34.4 | -11.3 | 3.3 | -29.0 | 25.1 | 97.2*
CCCN1C(=O)/C(=C\c2ccncc2)SC1=Nc1ccccc1 | 6.4 | 28.7 | 30.2 | -30.5 | 31.3 | 43.6
SMILES | T cruzi inh | NALP1 yeast inh | PolyA inhibitor | Calb FLC | NALP3 yeast inh | Lmaj promast
CCCCC(CC)CN1C(=O)/C(=C/c2ccncc2)SC1=S (stereo unspecified) | -5.3 | 19.5 | 2.1 | -7.1 | 9.3 | 96.5*
O=C(NC1CCCCC1)C(c1c(F)cccc1Cl)N(C(=O)c1csnn1)C1CC1 (stereo unspecified) | 4.8 | 20.7 | -9.8 | 33.4 | 28.2 | .
COc1ccc(COc2cccnc2N)cc1 | -5.7 | 18.0 | -8.7 | -6.2 | 13.1 | .
CCn1c2ccccc2c2cc(N)ccc21 | 42.1 | -4.3 | -6.6 | -3.4 | 23.5 | 78.3*
Cn1cc(C(=O)CCl)c2ccccc21 | 46.9 | -3.9 | -4.8 | 59.0 | . | 92.0*
O=C(Nc1ccccc1SCC1CSc2nc3ccccc3c(=O)n21)c1ccccc1 (stereo unspecified) | 13.0 | 35.4 | 11.3 | -0.8 | 26.0 | -8.0
Cc1ccc(C2NC(=O)Cc3ccccc32)cc1 (stereo unspecified) | -6.1 | 8.9 | 3.6 | 0.9 | 14.9 | -4.5
O=C(COc1ccc(Br)cc1)NCCCN1CCCC1=O | . | . | . | . | -15.8 | .
CC(C)(C)OC(=O)C[C@@H]1C/C=C\C[C@@H](CC(=O)NCCO)C(=O)N[C@H](Cc2ccccc2)COC1=O | . | . | . | . | 2.8 | .
COc1ccc(COc2cc(-c3cccc(OC)c3)nc3ccc(NC(C)=O)cc23)cc1 | 68.3* | 24.0 | -14.5 | -10.3 | 11.3 | 5.9
COc1ccc(-c2cc(-c3ccccc3)c(C#N)c(S(C)=O)n2)cc1 (stereo unspecified) | -24.8 | 15.5 | -16.4 | 10.6 | 1.8 | 100.4*
CCN(CC)c1nc2c3c(nc4c(c3c1C#N)CC(=O)N4c1ccc(Cl)cc1)NC(C)=N2 | -14.9 | 25.1 | 6.4 | 3.3 | 13.9 | 55.5*
COc1ccc(NC(=O)CSc2nnnn2C2CC3C=CC2C3)cc1 (stereo unspecified) | 2.0 | 17.2 | 1.3 | 10.8 | -1.1 | .
Cc1ccc(C2CC(c3cccs3)=NN2C(=O)CCl)cc1 (stereo unspecified) | 59.0* | -11.6 | -21.6 | 3.4 | 30.9 | .
CS(=O)(=O)O/N=C1\CCCCC1c1ccc([N+](=O)[O-])cc1[N+](=O)[O-] (stereo unspecified) | 26.8 | 21.2 | -0.6 | -1.6 | 13.0 | .
CC1(CCc2ccc3c(c2)OCO3)NC(=O)c2ccccc2N1 (stereo unspecified) | -9.1 | -9.9 | ? | -19.5 | -5.2 | 99.9*
CCC(C)NCCCOc1c(C)cc(C)cc1Br (stereo unspecified) | 9.4 | 31.7 | 13.1 | -47.5 | 21.6 | 99.4*
O=C(COC(=O)C1CCC1)Nc1ccc(Oc2ccccc2)cc1 | -2.2 | 6.3 | -8.7 | 9.9 | 19.0 | 67.1*
COc1ccc(-c2nnc3n2N=C(C)CS3)cc1 | -2.7 | 7.8 | -2.9 | 4.8 | 10.3 | -4.2
N#CCCn1nc(-c2ccc(Br)cc2)cc1Nc1ccccc1NC(=O)C(F)(F)F | -0.6 | 23.1 | 7.0 | 1.1 | 8.8 | 69.1*
CCOC(=O)c1sc2nc(C)nc(SCC(=O)N(C)C3CCS(=O)(=O)C3)c2c1C (stereo unspecified) | -2.5 | 8.0 | 7.8 | ? | 3.2 | 24.2
CC(OC(=O)/C=C/c1ccc2ccccc2n1)C(=O)N(C)c1ccccc1 (stereo unspecified) | . | . | . | . | 26.7 | .
CCOc1ccccc1Nc1nnc(SCC(=O)NC(=O)c2cccn2C)s1 | 2.9 | 0.8 | 6.0 | -5.4 | 10.9 | 55.7*
Cc1ccc(Nc2nnc(SC(C)C(=O)Nc3c(C)n(C)n(-c4ccccc4)c3=O)s2)cc1 (stereo unspecified) | 8.5 | 14.5 | -6.5 | 1.8 | 14.3 | -5.0
